Data on twelve compounds can be found in publication PMC3406267 (The Open Medicinal Chemistry Journal, 2012).

A value given as a limit tells only on which side of the number the result lay.

One experiment deals with CB1R (Mus musculus, UniProt P47746). Put plainly: Radioligand binding, CB1R, [3H]-CP-55,940 competition in mouse brain.
Experiment [1] addresses CB2R (Mus musculus, UniProt P47936). Nature of the experiment: Radioligand binding, CB2R, [3H]-CP-55,940 competition in mouse spleen homogenate.
For the next experiment, the system named is CB2. The settings on record: Fig. 2 and introduction; cited from earlier work.
Experiment [2] has as its system CB2R. The settings on record: CB2R-mediated gastrointestinal assays; cited from earlier work.
Experiment [3] relates to P-ERK 1/2 expression in HL-60 cells selectively expressing CB2R. The conditions noted are these: cited from earlier work.
The test system is the same in experiment [4]. Nature of the experiment: P-ERK 1/2 expression. It is filed as cell-based, human. In outline:
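HL-60 cells grown at 37 °C, 5% CO2, in RPMI 1640 with 10% heat-inactivated FBS, 25 mM HEPES, 2.5 mM pyruvate and gentamicin, and used at 80% confluency. Compounds were given in medium with 1% DMSO for 15 min, with or without 75 nM AM630 added 5 min before. Lysates (HEPES pH 7.9, 4 °C) were western-blotted for P-ERK1/2. Values are % of vehicle, five separate experiments, ±SEM.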

CB1R, sequence (P47746 whole entry): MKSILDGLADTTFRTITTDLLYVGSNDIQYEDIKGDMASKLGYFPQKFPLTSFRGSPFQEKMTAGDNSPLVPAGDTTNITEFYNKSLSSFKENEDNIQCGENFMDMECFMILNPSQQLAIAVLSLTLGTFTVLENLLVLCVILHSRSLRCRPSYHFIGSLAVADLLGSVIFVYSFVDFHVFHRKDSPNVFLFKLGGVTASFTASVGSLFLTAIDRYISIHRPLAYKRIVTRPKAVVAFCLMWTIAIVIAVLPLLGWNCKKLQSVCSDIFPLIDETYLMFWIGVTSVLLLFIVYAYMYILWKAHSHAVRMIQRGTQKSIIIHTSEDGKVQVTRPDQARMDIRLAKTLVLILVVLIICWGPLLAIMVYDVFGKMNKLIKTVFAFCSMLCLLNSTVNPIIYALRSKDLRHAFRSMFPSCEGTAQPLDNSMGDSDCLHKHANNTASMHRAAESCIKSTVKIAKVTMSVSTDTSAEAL
CB2R (Mus musculus, UniProt P47936), sequence (P47936 whole entry): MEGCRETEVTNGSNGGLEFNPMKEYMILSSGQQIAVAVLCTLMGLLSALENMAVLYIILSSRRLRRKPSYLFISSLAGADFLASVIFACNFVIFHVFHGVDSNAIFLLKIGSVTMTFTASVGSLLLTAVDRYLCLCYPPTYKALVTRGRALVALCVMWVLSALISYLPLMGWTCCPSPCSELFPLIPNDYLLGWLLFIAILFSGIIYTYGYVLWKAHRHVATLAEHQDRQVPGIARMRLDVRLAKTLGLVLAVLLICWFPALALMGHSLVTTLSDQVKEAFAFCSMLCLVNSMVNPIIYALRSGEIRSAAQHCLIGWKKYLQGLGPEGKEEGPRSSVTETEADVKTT

Regarding `Cc1cc2c(cc1Cl)-c1c(c(C(=O)NC34CC5CC(CC(C5)C3)C4)nn1-c1ccc(Cl)cc1Cl)C2` [Compound 10, N-Adamant-1-yl-7-chloro-1-(2,4-dichlorophenyl)-6-methyl-1,4-dihydroindeno[1,2-c]pyrazole-3-carboxamide], the Ki on CB1R is 1.3 ± 0.347 µM; at CB2R [1] it was 0.425 ± 0.095 µM.

Regarding “5-(4-chloro-3-methylphenyl)-1-(4-methylbenzyl)-N-fenchyl-1H-pyrazole-3-carboxamide [Compound 1]”, the “selectivity ratio KiCB1/KiCB2 of SR144528” value with CB2 is recorded as above 600. In addition, in the experiment with CB2R [2], the “in vivo CB2R antagonist activity” value is recorded as “remarkable in vivo CB2R antagonist activity”.

For `Cc1ccc2c(c1)Cc1c(C(=O)NN3CCCCC3)nn(-c3ccc(Cl)cc3Cl)c1-2` [Compound 2, 1-(2,4-dichlorophenyl)-6-methyl-N-(piperidin-1-yl)-1,4-dihydroindeno[1,2-c]pyrazole-3-carboxamide], in experiment [3], the “CB2 intrinsic activity in vitro” value is on record as “CB2 agonist activity in vitro”.

As to `Cc1cc2c(cc1Cl)-c1c(c(C(=O)N[C@H]3CC[C@H](C)CC3)nn1-c1ccc(Cl)cc1Cl)C2` [Compound 14, Trans-N-(4-Methylcyclohexyl)-7-chloro-1-(2,4-dichlorophenyl)-6-meth-yl-1,4-dihydroindeno[1,2-c]pyrazole-3-carboxamide], the Ki at CB1R is above 5 µM; at CB2R [1], 0.325 ± 0.053 µM.

Turning to `Cc1cc2c(cc1Cl)-c1c(c(C(=O)NC3C4CC5CC(C4)CC3C5)nn1-c1ccc(Cl)cc1Cl)C2` (stereo not drawn) [Compound 11, N-Adamant-2-yl-7-chloro-1-(2,4-dichlorophenyl)-6-methyl-1,4-dihydroindeno[1,2-c]pyrazole-3-carboxamide], the values for the inhibition constant Ki on CB1R and at CB2R [1] were 4.62 ± 0.857 µM and 0.275 ± 0.025 µM, respectively.

`Cc1cc2c(cc1Cl)-c1c(c(C(=O)NC(C)c3cccc4ccccc34)nn1-c1ccc(Cl)cc1Cl)C2` (stereo not drawn) [Compound 19, N-(1-(1-Naphthyl)ethyl)-7-chloro-1-(2,4-dichlorophenyl)-6-methyl-1,4-dihydroindeno[1,2-c]pyrazole-3-carboxamide]: the Ki at CB1R was above 5 µM; on CB2R [1], 2.4 ± 0.4 µM.

Turning to `Cc1cc2c(cc1Cl)-c1c(c(C(=O)NC3CC4CCC3(C)C4(C)C)nn1-c1ccc(Cl)cc1Cl)C2` (stereo not drawn) [Compound 6, N-Bornyl-7-chloro-1-(2,4-dichlorophenyl)-6-methyl-1,4-dihydroindeno[1,2-c]pyrazole-3-carboxamide], the Ki at CB1R is 2.67 ± 0.167 µM; on CB2R [1], 0.474 ± 0.025 µM.

Consider `Cc1c(C(=O)c2cccc3ccccc23)c2cccc3c2n1[C@H](CN1CCOCC1)CO3` [WIN 55,212-2], for which the “P-ERK 1/2 expression, percentage of increment versus vehicle” value in experiment [4] (75 nM (dose of maximum effect), 15 min exposure) is listed as “+83.2 ± 18.9%”. For the same compound, the “Effect on P-ERK 1/2 expression after 5 min pre-treatment with CB2 antagonist AM630” value in experiment [4] (AM630 75 nM, agonist at dose of maximum effect, 15 min) was “counteracted”. Besides, the “P-ERK 1/2 expression in treated HL-60 cells versus vehicle” value in experiment [4] (western blot, 15 min exposure) is on record as “significant increase”.

Take `Cc1cc2c(cc1Cl)-c1c(c(C(=O)NC3CC(C)CCC3C(C)C)nn1-c1ccc(Cl)cc1Cl)C2` (stereo not drawn) [Compound 9, N-Menthyl-7-chloro-1-(2,4-Dichlorophenyl)-6-methyl-1,4-dihydroindeno[1,2-c]pyrazole-3-carboxamide]: the Ki at CB1R was found to be 1.25 ± 0.359 µM; on CB2R [1] it was 3.1 ± 0.283 µM.

As to `Cc1cc2c(cc1Cl)Cc1c(C(=O)NC34CC5CC(CC(C5)C3)C4)nn(-c3ccc(Cl)cc3Cl)c1-2` [Compound 24, N-Adamant-1-yl-6-chloro-1-(2,4-dichlorophenyl)-7-methyl-1,4-dihydroindeno[1,2-c]pyrazole-3-carboxamide], the Ki at CB1R was 4.75 ± 0.02 µM; at CB2R [1], 1.35 ± 0.813 µM.

`Cc1cc2c(cc1Cl)-c1c(c(C(=O)Nc3cccc4ccccc34)nn1-c1ccc(Cl)cc1Cl)C2` [Compound 18, N-(Naphthalen-1-yl)-7-chloro-1-(2,4-dichlorophenyl)-6-methyl-1,4-dihydroindeno[1,2-c]pyrazole-3-carboxamide]: the figures for the Ki at CB1R and at CB2R [1] were above 5 µM and 1.13 ± 0.125 µM, respectively.

Take `Cc1cc2c(cc1Cl)-c1c(c(C(=O)NC3CCCCCC3)nn1-c1ccc(Cl)cc1Cl)C2` [Compound 16, N-Cycloheptyl-7-chloro-1-(2,4-dichlorophenyl)-6-methyl-1,4-dihydroindeno[1,2-c]pyrazole-3-carboxamide]: the Ki on CB1R is 3.75 ± 1.25 µM; at CB2R [1], 1.53 ± 1.24 µM.

Usually Ki stands for the equilibrium dissociation constant of an inhibitor or competing ligand from its target. Higher therefore signals lower affinity.
